Source: ChEMBL document CHEMBL1121573, “2-(Aminomethyl)phenols, a new class of saluretic agents. 1. Effects of nuclear substitution” (J Med Chem, 1980)

Legend:
Rattus norvegicus [1] = test: Compound administered orally at a dose of 81 mg/kg was evaluated for salidiuretic activity measured as sodium ion excretion in Rat; type: ADME, organism-based, Urine; parameters: dose 81 mg/kg, route oral; unit not given beside the values; settings: in vivo, po
Procedure, shortened: (§1)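 Female Charles-River rats (150–170 g), overnight on sugar diet with water ad libitum. Compound dissolved in DMF, diluted with water containing Tween 80 (final 4% DMF), given po in 5.0 mL; concurrent vehicle placebo. Three rats per metabolism cage; 0–5 h urine analysed for Na+, K+, Cl-. Values: mequiv × 100 per cage, geometric means of three cages per dose; scored 0–6 by Na+.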

Rattus norvegicus [2] = test: Evaluated for salidiuretic activity measured as sodium ion excretion in Rat, administered orally at a dose of 50 mg/kg; type: functional, Urine; parameters: unit not given beside the values; settings: route oral; procedure, shortened: as §1
Canis familiaris [3] = test: Compound administered intravenously was evaluated for salidiuretic activity measured as sodium ion excretion in Dog; Value ranges from 0-99; type: ADME, organism-based, Canis lupus familiaris, Urine; settings: in vivo, iv
Procedure, shortened: (§2)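 Conditioned female mongrel dogs, postabsorptive, water-loaded (500 mL po) 1 h before sodium pentobarbital anesthesia (30 mg/kg iv). Bladder catheter; creatinine 4 g sc; phosphate–mannitol buffer pH 7.4 infused (3.0 mL/min) throughout. […] Urine Na+ measured; response scored 0–6.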

[4] = Compound administered orally at a dose of 5 mg/kg was evaluated for salidiuretic activity measured as sodium ion excretion in Rat; type: organism-based; parameters: dose 5 mg/kg; settings: Urine; procedure, shortened: as §1
Canis familiaris [5] = test: Compound administered intravenously at a dose of 5 mg/kg was evaluated for salidiuretic activity measured as sodium ion excretion in Dog; Value ranges from 100-249; type: ADME, organism-based, Canis lupus familiaris, Urine; parameters: dose 5 mg/kg, route intravenous; settings: in vivo, iv; procedure, shortened: as §2
[6] = Evaluated for salidiuretic activity measured as sodium ion excretion in Rat, administered orally at a dose of 16.5 mg/kg; type: organism-based; parameters: dose 16.5 mg/kg; settings: Urine; procedure, shortened: as §1
Canis familiaris [7] = test: Compound administered intravenously at a dose of 5 mg/kg was evaluated for salidiuretic activity measured as sodium ion excretion in Dog; Value ranges from 800-899; type: ADME, organism-based, Canis lupus familiaris, Urine; parameters: dose 5 mg/kg, route intravenous; unit not given beside the values; settings: in vivo, iv; procedure, shortened: as §2
Canis familiaris [8] = test: Compound administered intravenously at a dose of 5 mg/kg was evaluated for salidiuretic activity measured as sodium ion excretion in Dog; type: ADME, organism-based, Canis lupus familiaris, Urine; parameters: dose 5 mg/kg, route intravenous; settings: in vivo, iv; procedure, shortened: as §2
Canis familiaris [9] = test: Salidiuretic activity in dog following i.v. dosing at 5 mg/kg; type: functional, Canis lupus familiaris, Urine; parameters: unit not given beside the values; settings: route intravenous
Procedure, shortened: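 Conditioned female mongrel dogs, postabsorptive, got a 500 mL oral water load 1 h before pentobarbital anesthesia (30 mg/kg iv). After replicate 15-min control collections, compound was given as an iv stat injection.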

Canis familiaris [10] = test: Compound administered intravenously was evaluated for salidiuretic activity measured as sodium ion excretion in Dog; Value ranges from 250-399; type: ADME, organism-based, Canis lupus familiaris, Urine; settings: in vivo, iv; procedure, shortened: as §2
Canis familiaris [11] = test: Compound administered intravenously at a dose of 5 mg/kg was evaluated for salidiuretic activity measured as sodium ion excretion in Dog; Value ranges from 0-99; type: ADME, organism-based, Canis lupus familiaris, Urine; parameters: dose 5 mg/kg, route intravenous; settings: in vivo, iv; procedure, shortened: as §2
Rattus norvegicus [12] = test: Compound administered orally at a dose of 1 mg/kg was evaluated for salidiuretic activity measured as sodium ion excretion in Rat; settings: in vivo, po

Diuretic activity (Rattus norvegicus [1]) | Compound | Diuretic activity (Rattus norvegicus [2]) | Diuretic activity [4] | Diuretic activity [6] | other results
< 0.3 | Cc1c(Cl)c(C)c(CN)c(O)c1CN.Cl.Cl | <0.2 |  |  | 
 | Cc1c(Cl)cc(CN)c(O)c1C.Cl |  |  |  | Diuretic activity (Canis familiaris [3]): 0
1.5 | COc1cc(Cl)c(Cl)c(CN)c1O.Cl | 1.2 | 0.3 | 0.5 | Diuretic activity (Canis familiaris [5]): 100
 | Cl.NCc1c(O)c(Cl)cc(Cl)c1F | 3.3 | 1.4 | 2.7 | Diuretic activity (Canis familiaris [7]): 800
 | CCc1cc(Cl)c(O)c(CN)c1.Cl | 3.3 | 1.4 | 2.7 | Diuretic activity (Canis familiaris [8]): > 900
< 0.3 | Br.Cc1c(O)c(CN)c(Cl)c(C)c1Cl | <0.2 |  |  | Diuretic activity (Canis familiaris [5]): 100
 | CCCc1cc(Cl)c(O)c(CN)c1.Cl | 3.3 | 1.4 | 2.7 | Diuretic activity (Canis familiaris [8]): > 900
 | CCCc1ccc(O)c(CN)c1.Cl |  |  |  | Diuretic activity (Canis familiaris [9]): 250
 | COc1c(C)c(OC)c(CN)c(O)c1Cl |  |  |  | Diuretic activity (Canis familiaris [10]): 250
2.9 | CC(C)(C)c1c(Cl)cc(CN)c(O)c1Cl.Cl | 2.4 | 0.5 | 1.4 | Diuretic activity (Canis familiaris [9]): 250
 | Cc1cc(Cl)c(Cl)c(CN)c1O.Cl |  |  |  | Diuretic activity (Canis familiaris [10]): 250
 | CCCCCC(C)c1cc(C)c(O)c(CN)c1.Cl (stereo not given) |  |  |  | Diuretic activity (Canis familiaris [10]): 250
 | CC(C)(C)c1cc(CN)c(O)c(C(C)(C)C)c1 |  |  |  | Diuretic activity (Canis familiaris [3]): 0
2.4 | Cc1cc(Cl)c(O)c(CN)c1.Cl | 1.8 | 0.4 | 0.6 | Diuretic activity (Canis familiaris [5]): 100
 | Cc1cc(CN)c(O)c(C(C)(C)C)c1.Cl |  |  |  | Diuretic activity (Canis familiaris [5]): 100
 | Cl.NCc1cc(Cl)cc(-c2ccccc2)c1O |  |  |  | Diuretic activity (Canis familiaris [9]): 250
 | CCCc1cc(CN)c(O)c(CCC)c1.Cl |  |  |  | Diuretic activity (Canis familiaris [9]): 250

Diuretic activity (Rattus norvegicus [1]) | Compound | Diuretic activity (Rattus norvegicus [2]) | Diuretic activity [4] | Diuretic activity [6] | other results
 | Cc1cc(Cl)c(C)c(CN)c1O.Cl |  |  |  | Diuretic activity (Canis familiaris [3]): 0
1.5 | CC(C)Cc1cc(I)c(O)c(CN)c1.Cl | 1.2 | 0.3 | 0.5 | Diuretic activity (Canis familiaris [5]): 100
1.5 | Cl.NCc1c(O)c(Cl)cc(Cl)c1O | 1.2 | 0.3 | 0.5 | Diuretic activity (Canis familiaris [3]): 0
2.4 | CC(C)(C)c1cc(CN)c(O)c(Oc2ccc(Cl)cc2)c1.Cl | 1.8 | 0.4 | 0.6 | Diuretic activity (Canis familiaris [5]): 100
 | CCOc1cc(Cl)c(O)c(CN)c1.Cl |  |  |  | Diuretic activity (Canis familiaris [10]): 250
 | CCCCc1cc(C)c(O)c(CN)c1.Cl |  |  |  | Diuretic activity (Canis familiaris [5]): 100
 | COc1c(Cl)c(OC)c(CN)c(O)c1I.Cl | 3.3 | 1.4 | 2.7 | Diuretic activity (Canis familiaris [7]): 800
 | COc1cc(Cl)c(OC)c(CN)c1O.Cl |  |  |  | Diuretic activity (Canis familiaris [10]): 250
1.5 | CCc1c(Cl)c(C)c(Cl)c(O)c1CN.Cl | 1.2 | 0.3 | 0.5 | Diuretic activity (Canis familiaris [5]): 100
2.4 | Cc1cc(C)c(O)c(CN)c1C.Cl | 1.8 | 0.4 | 0.6 | Diuretic activity (Canis familiaris [9]): 250
 | CC(C)(C)c1cc(O)c(CN)c(C(C)(C)C)c1.Cl |  |  |  | Diuretic activity (Canis familiaris [11]): 0
 | CCC(C)c1cc(Cl)c(O)c(CN)c1.Cl (stereo not given) | 3.6 | 2.6 | 3.3 | Diuretic activity (Canis familiaris [7]): 800; Diuretic activity (Rattus norvegicus [12]): 0.7
 | Cc1c(Cl)c(C)c(CN)c(O)c1Cl.Cl | 3.3 | 1.4 | 2.7 | 
1.5 | NCc1c(O)ccc(Cl)c1Cl | 1.2 | 0.3 | 0.5 | Diuretic activity (Canis familiaris [9]): 250
 | Cl.NCc1cc(CN)c(Cl)c(Cl)c1O |  |  |  | Diuretic activity (Canis familiaris [3]): 0
 | CCc1cc(CN)c(O)c(CN)c1.Cl |  |  |  | Diuretic activity (Canis familiaris [11]): 0
